In ChEMBL document CHEMBL4627297, “Comparative reactivity analysis of small-molecule thiol surrogates” (Bioorg Med Chem, 2020):

Experiments:
[1] = Solubility of the compound in pH 7.4 PBS buffer; assay type: physicochemical
Procedure, shortened: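 Solubility was judged by eye as the absence of precipitation during the thiol reactivity incubations. Conditions were 250 µM fragment in PBS pH 7.4 with 5% acetonitrile, over up to 72 h.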

[2] = Drug reactivity against N-benzoyl-cysteine in pH 7.4 PBS buffer assessed as half life at 250 uM measured up to 72 hrs by HPLC-MS analysis; assay type: ADME; settings: PBS buffer with N-benzoyl-cysteine (thiol reactivity)
Procedure, shortened: (§1)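 Fragment (500 µM in PBS pH 7.4 with 10% acetonitrile and 200 µM indoprofen internal standard) was mixed 1:1 with 10 mM thiol surrogate in PBS. Final concentrations were 250 µM fragment, 5 mM thiol, 100 µM indoprofen and 5% acetonitrile, giving pseudo-first-order conditions. HPLC sampling at 0, 1, 2, 4, 8, 12, 24, 48 and 72 h.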

[3] = Drug reactivity against N-benzoyl-glutathione in pH 7.4 PBS buffer assessed as half life at 250 uM measured up to 72 hrs by HPLC-MS/MS analysis; assay type: ADME; settings: PBS buffer with N-benzoyl-glutathione (thiol reactivity); procedure, shortened: as §1
[4] = Drug reactivity against cysteine in pH 7.4 PBS buffer assessed as half life at 250 uM measured up to 72 hrs by HPLC-MS/MS analysis; assay type: ADME; settings: PBS buffer with cysteine (thiol reactivity); procedure, shortened: as §1
[5] = Drug reactivity against cysteamine in pH 7.4 PBS buffer assessed as half life at 250 uM measured up to 72 hrs by HPLC-MS/MS analysis; assay type: ADME; settings: PBS buffer with cysteamine (thiol reactivity); procedure, shortened: as §1
[6] = Drug reactivity against N-acetyl-cysteine in pH 7.4 PBS buffer assessed as half life at 250 uM measured up to 72 hrs by HPLC-MS analysis; assay type: ADME; settings: PBS buffer with N-acetyl-cysteine (thiol reactivity); procedure, shortened: as §1
[7] = Drug reactivity against N-bezoyl-cysteamine in pH 7.4 PBS buffer assessed as half life at 250 uM measured up to 72 hrs by HPLC analysis; assay type: ADME; settings: PBS buffer with N-benzoyl-cysteamine (thiol reactivity); procedure, shortened: as §1
[8] = Drug reactivity against glutathione in pH 7.4 PBS buffer assessed as half life at 250 uM measured up to 72 hrs by HPLC analysis; assay type: ADME; settings: PBS buffer with glutathione (thiol reactivity); procedure, shortened: as §1

| SMILES | solubility [1] | half-life at 250 µM [2] | half-life at 250 µM [3] | half-life at 250 µM [4] | half-life at 250 µM [5] | half-life at 250 µM [6] | half-life at 250 µM [7] | half-life at 250 µM [8] |
| --- | --- | --- | --- | --- | --- | --- | --- | --- |
| Fc1cc(C(F)(F)F)cc(C(F)(F)F)c1 | Soluble | > 3000 min | > 50 h | > 3000 min | > 3000 min | > 50 h | > 3000 min |  |
| FC(F)(F)c1cc(S)cc(C(F)(F)F)c1 | Soluble | > 3000 min | 11.2 h | > 3000 min | > 3000 min | 33 h | > 3000 min | 1890 min |
| C=CC(=O)Oc1cc(C(F)(F)F)cc(C(F)(F)F)c1 | Soluble | < 1.02 min | < 0.017 h | < 1.02 min | < 1.02 min | < 0.017 h | < 1.02 min | < 1.02 min |
| O=C(CBr)c1cc(C(F)(F)F)cc(C(F)(F)F)c1 | Soluble | < 1.02 min | < 0.017 h | < 1.02 min | < 1.02 min | < 0.017 h | < 1.02 min | < 1.02 min |
| FC(F)(F)c1cc(N=C=S)cc(C(F)(F)F)c1 | Soluble | 1.02 min | < 0.017 h | < 1.02 min | < 1.02 min | < 0.017 h | < 1.02 min | < 1.02 min |
